Laboratory results reported in ChEMBL document CHEMBL1781980, “Structure-activity relationship studies to probe the phosphoprotein binding site on the carboxy terminal domains of the breast cancer susceptibility gene 1” (J Med Chem, 2011).
Active and inactive are the calls of the source. The rule behind the calls is not given here. Non-standard residues stand in square brackets, D forms with d. Residues, ends and D or L forms follow the SMILES beside them. pS = N[C@@H](COP(=O)(O)O)C(=O)O

Assays:
[1] = molecular target: T1, Breast cancer type 1 susceptibility protein (Homo sapiens, UniProt P38398); test: Binding affinity to BRCA1 by isothermal titration calorimetric assay
Procedure, shortened: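 Direct ITC titration at 25°C. Protein dialyzed three times (2 h each) into 50mM KH2PO4 pH = 7.2; final dialysate used for reference cell and to dissolve peptides. Peptides (100 – 400 μM) in syringe, protein (10 – 20 μM) in cell; 3 μL first injection then 29 × 10 μL every 3 minutes, stirred at 307 rpm. Peptide-into-buffer dilution curves collected; Kd and ΔG, ΔH, ΔS derived.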

[2] = molecular target: T1, Breast cancer type 1 susceptibility protein; test: Inhibition of BRCA1 by fluorescence polarization assay
Procedure, shortened: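 Competitive fluorescence polarization assay. Peptides titrated into a mixture of BRCT protein (1000 nM) and fluorescently labeled tetrapeptide (100 nM). Polarization and fluorescence read on a plate reader. IC50 values obtained by non-linear least square fitting.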
Target sequence in this assay (P38398 whole entry): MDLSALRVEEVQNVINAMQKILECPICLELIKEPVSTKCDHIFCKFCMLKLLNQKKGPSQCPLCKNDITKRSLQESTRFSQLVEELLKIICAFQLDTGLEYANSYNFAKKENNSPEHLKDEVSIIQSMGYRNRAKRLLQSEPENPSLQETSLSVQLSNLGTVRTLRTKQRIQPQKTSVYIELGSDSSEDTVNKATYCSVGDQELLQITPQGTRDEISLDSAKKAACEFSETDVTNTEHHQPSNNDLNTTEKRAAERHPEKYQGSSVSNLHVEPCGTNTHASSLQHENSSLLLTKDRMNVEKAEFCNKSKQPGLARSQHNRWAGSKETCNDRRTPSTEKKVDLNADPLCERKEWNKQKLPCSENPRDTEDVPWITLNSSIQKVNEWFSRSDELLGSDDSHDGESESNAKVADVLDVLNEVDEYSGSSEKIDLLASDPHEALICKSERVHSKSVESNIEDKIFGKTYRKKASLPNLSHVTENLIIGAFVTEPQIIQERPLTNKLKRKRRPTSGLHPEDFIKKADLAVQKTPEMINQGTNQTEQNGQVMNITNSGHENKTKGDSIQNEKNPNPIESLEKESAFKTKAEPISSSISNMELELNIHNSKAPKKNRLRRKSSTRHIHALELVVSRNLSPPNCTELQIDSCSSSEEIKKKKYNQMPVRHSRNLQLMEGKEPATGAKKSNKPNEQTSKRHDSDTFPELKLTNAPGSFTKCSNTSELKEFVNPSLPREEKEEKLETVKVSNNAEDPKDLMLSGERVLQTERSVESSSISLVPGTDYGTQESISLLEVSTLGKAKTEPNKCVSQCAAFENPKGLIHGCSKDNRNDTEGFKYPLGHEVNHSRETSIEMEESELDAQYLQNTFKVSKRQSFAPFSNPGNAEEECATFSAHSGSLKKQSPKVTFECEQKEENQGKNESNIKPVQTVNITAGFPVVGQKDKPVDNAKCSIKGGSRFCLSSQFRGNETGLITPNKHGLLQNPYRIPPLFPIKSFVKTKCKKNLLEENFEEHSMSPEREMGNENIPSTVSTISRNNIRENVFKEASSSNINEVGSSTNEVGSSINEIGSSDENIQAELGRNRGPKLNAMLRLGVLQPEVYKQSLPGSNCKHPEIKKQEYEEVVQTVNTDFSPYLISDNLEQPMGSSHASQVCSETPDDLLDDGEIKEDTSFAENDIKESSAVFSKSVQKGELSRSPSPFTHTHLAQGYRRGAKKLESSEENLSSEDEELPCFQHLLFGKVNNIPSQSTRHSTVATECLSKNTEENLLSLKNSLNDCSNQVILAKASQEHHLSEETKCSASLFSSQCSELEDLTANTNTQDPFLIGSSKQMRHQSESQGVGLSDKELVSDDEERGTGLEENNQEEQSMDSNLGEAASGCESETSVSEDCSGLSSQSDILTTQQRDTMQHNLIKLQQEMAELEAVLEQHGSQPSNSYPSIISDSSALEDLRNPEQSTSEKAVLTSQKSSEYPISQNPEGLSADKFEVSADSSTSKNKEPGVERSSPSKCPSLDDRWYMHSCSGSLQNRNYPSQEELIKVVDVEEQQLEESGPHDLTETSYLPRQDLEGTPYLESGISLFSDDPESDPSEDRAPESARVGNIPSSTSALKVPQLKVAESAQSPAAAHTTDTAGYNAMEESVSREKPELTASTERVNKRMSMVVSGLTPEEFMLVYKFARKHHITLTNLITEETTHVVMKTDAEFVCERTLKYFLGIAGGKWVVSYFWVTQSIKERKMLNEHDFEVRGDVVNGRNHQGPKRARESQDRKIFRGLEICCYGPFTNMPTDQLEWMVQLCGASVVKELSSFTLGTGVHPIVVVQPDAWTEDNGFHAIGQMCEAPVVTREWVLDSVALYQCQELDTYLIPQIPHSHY

SMILES | Activity [1] | Kd [1] [µM] | also measured
CC(=O)N[C@@H](COP(=O)(O)O)C(=O)N1CCC[C@H]1C(=O)N[C@H](C(=O)N[C@@H](Cc1ccccc1)C(N)=O)[C@@H](C)O (Ac-[pS]PTF-NH2) | Active | – | –
CC(=O)N[C@@H](CO)C(=O)N[C@@H](CCCNC(=N)N)C(=O)N[C@@H](CO)C(=O)N[C@H](C(=O)N[C@@H](COP(=O)(O)O)C(=O)N1CCC[C@H]1C(=O)N[C@H](C(=O)N[C@@H](Cc1ccccc1)C(=O)N[C@@H](CC(N)=O)C(=O)N[C@@H](CCCCN)C(N)=O)[C@@H](C)O)[C@@H](C)O | – | 0.44 | –
CC(=O)N[C@@H](COP(=O)(O)O)C(=O)N1CCC[C@H]1C(=O)N[C@H](C(=O)N[C@@H](Cc1ccccc1)C(=O)O)C(C)C (Ac-[pS]PVF-OH) | Active | – | –
CC(=O)N[C@@H](CCC(=O)O)C(=O)N1CCC[C@H]1C(=O)N[C@H](C(=O)N[C@@H](Cc1ccccc1)C(N)=O)[C@@H](C)O (Ac-EPTF-NH2) | – | – | IC50 [2]: > 250 µM
CC[C@H](C)[C@H](N)C(=O)N[C@@H](CO)C(=O)N[C@@H](CCCNC(=N)N)C(=O)N[C@@H](CO)C(=O)N[C@H](C(=O)N[C@@H](COP(=O)(O)O)C(=O)N1CCC[C@H]1C(=O)N[C@H](C(=O)N[C@@H](Cc1ccccc1)C(=O)N[C@@H](CC(N)=O)C(=O)N[C@@H](CCCCN)C(=O)N[C@@H](CCC(N)=O)C(=O)N[C@H](C(=O)O)[C@@H](C)O)[C@@H](C)O)[C@@H](C)O | – | 0.41 | –
CC(=O)N[C@@H](COP(=O)(O)O)C(=O)N1CCC[C@H]1C(=O)N[C@H](C(=O)N[C@@H](Cc1ccccc1)C(N)=O)C(C)C (Ac-[pS]PVF-NH2) | Active | – | –
